Measurements pooled from the literature.
Lines come from different studies, so protocols differ.
Target: D(2) dopamine receptor (DRD2, Homo sapiens, UniProt P14416)
Tested at: 10 µM

`CCCNc1nc2ccccc2n1Cc1ccc(Cl)cc1` gave an inhibition of 1.09% (ligand displacement).
`Cc1ccnc(C)c1OC[C@H]1CN(CCN2CCc3ccccc32)CCO1` gave an inhibition of 6.1% (ligand displacement, radioligand).
The inhibition of `CCN(CC)c1ccc(C2Nc3ccc(C(=O)c4ccccc4)cc3NC3=C2C(=O)CC(C)(C)C3)cc1` (centres unmarked) is reported as 99% (ligand displacement, radioligand).
`Cc1ncccc1OC[C@@H]1CN(CCN2CCc3ccccc32)CCO1` has an inhibition of 15.2% (ligand displacement, radioligand).
`O=C1C2CCCN2C(=O)N1CCCCN1CCN(c2ccccc2)CC1` (centres unmarked) has an inhibition of 48.3% (enzyme activity, inhibitor).
For `O=C(CN1CCO[C@@H](COc2cccnc2)C1)N1CCc2ccccc21`, the inhibition was 5.5% (ligand displacement, radioligand).
For `CN(C)CC#Cc1ccc(OCCCc2sc(N3CCc4cccc(C(=O)Nc5nc6ccccc6s5)c4C3)nc2C(=O)O)c(F)c1`, the inhibition was 31.5% (ligand displacement).
For `O=C1c2ccccc2CCCN1CCCCN1CCN(c2ccccn2)CC1`, the inhibition was 93% (ligand displacement, radioligand).
The inhibition of `O=c1oc2cc(OCC(O)CN3CCN(c4ccc(F)cc4)CC3)ccc2c2c1CCC2` (centres unmarked) is reported as 40.8% (enzyme activity, inhibitor).
`Cc1noc([C@H]2C[C@@H](c3ccc(C(F)(F)F)cc3)CN(C(=O)N3CCS(=O)(=O)C3)C2)n1` has an inhibition of -0.15% (ligand displacement).
`CCn1c2ccccc2c2cc(CNCCCN3CCOCC3)ccc21` has an inhibition of 21.9% (enzyme activity, inhibitor).
`C[C@@H](c1cccc(C#N)c1)n1cc(Cl)cc(C(N)=O)c1=N` gave an inhibition of -3.06% (ligand displacement).
`Cc1ccccc1N1CCN(CC(O)COc2ccc(C(=O)c3ccccc3)cc2)CC1` (centres unmarked) has an inhibition of 49.2% (enzyme activity, inhibitor).
The inhibition of `Cc1ccc(-c2cnc([C@@]3(O)CC[C@H](C(=O)O)C(C)(C)C3)s2)cc1Nc1cccc(C(F)(F)F)n1` is reported as -5.34% (ligand displacement).
For `Clc1cccc(OC[C@H]2CN(CCN3CCc4ccccc43)CCO2)c1`, the inhibition was 63.1% (ligand displacement, radioligand).
With `COc1ccc(S(N)(=O)=O)cc1C(=O)NCCCN1CCN(c2ccccc2C)CC1` the inhibition was 45.1% (enzyme activity, inhibitor).
For `C[C@H](NC(=O)Nc1cc2[nH]ncc2c(CO)n1)c1ccccn1`, the inhibition was 17.7% (cell-free assay).
`COc1cccc(N2CCN(C3CC(=O)N(c4cccc(OC)c4)C3=O)CC2)c1` (centres unmarked) gave an inhibition of 8.6% (enzyme activity, inhibitor).
For `c1ccc(OC[C@@H]2CN(CCN3CCc4ccccc43)CCO2)cc1`, the inhibition was 92.8% (ligand displacement, radioligand).
The inhibition of `O=C1NC(c2ccccn2)Sc2ccccc21` (centres unmarked) is reported as -3.91% (ligand displacement).
